Compounds with a hit are over-represented: about 5.8% of the library has one in this group of screens.
Pf Dd2 inh: P. falciparum Dd2 growth inhibition. SYBR Green, 72 h; active compounds read low. activity change, % at 10 µM. 94,000 tested, 2.3% active; in the data active means activity change below about -80%; inconclusive means no clear call, values can overlap the other calls
GASC1 inh: inhibitors of human demethylase GASC-1 KDM4C; AID 720574; Q9H3R0; 96,000 tested, 0.15% active; inhibition, % at 12.5 µM; GST-KDM4C 2-372, H3K9me3 peptide, LANCE TR-FRET;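 active means mean replicate inhibition above about 25%, with at least 55% of replicates also reaching it, limit read from the data, passing the limit was not always enough; inconclusive means only one of those two conditions met; inactive means neither condition met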
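Assay system: GST-GASC-1 enzyme fragment 2-372 | Amount: 10 nM enzyme | Medium: HEPES buffer, pH 7.5, plus ascorbate | Reagent: H3K9me3 peptide substrate, Fe(II), 2-oxoglutarate | Doses: Single-point compound screen | Incubation: 30 min demethylation and 1 h detection at room temperature | Measured by: LANCE TR-FRET, excitation 340 nm, emissions 618 and 671 nm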
T cruzi growth-1: inhibitors of T. cruzi proliferation | T. cruzi beta-gal in NIH3T3, GalScreen luminescence, 90 h | inhibition, % at 8.34 µM | 77,000 tested, 5.9% active | AID 624255;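 active means mean inhibition above about 93%, with at least 55% of replicates each passing it, limit read from the data, passing the limit was not always enough; inconclusive means only one of those two conditions holds; inactive means neither condition holds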
IDH1 mut inh: IDH1 R132H (human) inhibition; O75874; IDH1 R132H reductase, diaphorase/resazurin fluorescence, 60 min; inhibition, % at 10 µM; 70,000 tested, 0.18% active; in the data active means inhibition above about 34%; inconclusive means no clear call, values can overlap the other calls; inactive means below about 11%;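 further: 0% = DMSO and 100% = no enzyme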
Target sequence (O75874 whole entry R132H): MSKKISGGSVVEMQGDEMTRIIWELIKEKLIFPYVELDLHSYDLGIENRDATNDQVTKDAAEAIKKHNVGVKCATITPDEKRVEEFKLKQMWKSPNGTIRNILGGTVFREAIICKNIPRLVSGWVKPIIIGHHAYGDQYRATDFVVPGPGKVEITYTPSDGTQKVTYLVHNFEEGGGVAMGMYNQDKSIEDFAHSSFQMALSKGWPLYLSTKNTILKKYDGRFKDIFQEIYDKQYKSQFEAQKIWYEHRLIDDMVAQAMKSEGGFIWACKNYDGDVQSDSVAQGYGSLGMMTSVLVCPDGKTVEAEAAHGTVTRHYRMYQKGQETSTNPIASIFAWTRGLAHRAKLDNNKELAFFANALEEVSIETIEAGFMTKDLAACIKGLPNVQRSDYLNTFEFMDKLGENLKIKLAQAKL
T cruzi growth-2: inhibitors of T. cruzi proliferation; shares compounds with T cruzi growth-1; T. cruzi beta-gal in NIH3T3, GalScreen luminescence, 90 h; inhibition, % at 8.35 µM; 5,600 tested, 72% active;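 active means mean replicate inhibition above about 95% and at least 55% of replicates individually reaching it, limit read from the data; inconclusive means only one of the two criteria is met; inactive means neither criterion is met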
T cruzi growth-3: blocks T. cruzi growth in NIH3T3 host cells; shares compounds with T cruzi growth-1; T. cruzi beta-gal in NIH3T3, GalScreen luminescence, 90 h; inhibition, % at 2.09 µM; 5,600 tested, 21% active;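 active means mean inhibition above about 95%, with at least 55% of replicates also reaching it, limit read from the data; inconclusive means meets just one of the two conditions; inactive means meets neither condition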;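 further: plate controls were neutral control median for no effect and positive control median for full effect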
3T3 cytotox: kills mouse NIH/3T3 fibroblasts; shares compounds with T cruzi growth-1; NIH/3T3 viability, CellTiter-Glo ATP luminescence, 90 h; cytotoxicity (signal decrease), % at 8.35 µM; 5,600 tested, 14% active; AID 651742;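 active means mean signal decrease across replicates above about 35% based on untreated-well scatter, with enough replicates individually passing, limit read from the data; inconclusive means no rule stated though some were filed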;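 further: 0% = median of neutral control wells and 100% = median of positive control wells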
3T3 cytotox 2: NIH/3T3 (mouse) viability loss | 5,600 tested, 56% active | inhibition, % at 24.9 µM | shares compounds with T cruzi growth-1 | NIH/3T3 viability, CellTiter-Glo ATP luminescence, 90 h;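 active means mean loss of cell viability signal at or above a set limit, and enough replicates individually reaching it; inconclusive means meets only the mean limit or only the replicate share; inactive means meets neither condition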;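 further: 0% = median of neutral control wells and 100% = median of positive control wells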
Starred values were filed as active, the others as inactive.

Results for Cc1ccc(-c2ccc3c(c2)O[C@@H](CN(C)Cc2cccnc2)[C@@H](C)CN([C@@H](C)CO)S3(=O)=O)cc1 ?
Pf Dd2 inh: -80; GASC1 inh: 2; T cruzi growth-1: 102*; IDH1 mut inh: 8; T cruzi growth-2: 92; T cruzi growth-3: 81; 3T3 cytotox: 52*; 3T3 cytotox 2: 94*

What do the screens show for `COCCN(C[C@H]1[C@@H](c2ccccc2)[C@H](CO)N1C(C)=O)C(=O)c1ccncc1`?
Pf Dd2 inh: 1; GASC1 inh: 2; T cruzi growth-1: inconclusive; T cruzi growth-2: 61; T cruzi growth-3: -16; 3T3 cytotox: -11; 3T3 cytotox 2: -4

What do the screens show for `CCc1nc(SCC(=O)N(c2ccccc2)c2ccccc2)n[nH]1`?
IDH1 mut inh: 0

How did COc1ccc(-c2ccc3c(c2)[C@@H]2[C@@H](CCN2C(=O)C2CC2)[C@@H](CO)N3C)cc1 do in these assays?
Pf Dd2 inh: -4; GASC1 inh: 2; T cruzi growth-1: 101*; T cruzi growth-2: 107*; T cruzi growth-3: 109*; 3T3 cytotox: -6; 3T3 cytotox 2: 50*

What do the screens show for `Cc1noc(C)c1S(=O)(=O)Nc1ccc2c(c1)C(=O)N([C@H](C)CO)C[C@H](C)[C@@H](CN(C)C(=O)Nc1ccc(C(F)(F)F)cc1)OCCCC[C@H](C)O2`?
Pf Dd2 inh: -39; GASC1 inh: 0; T cruzi growth-1: 114*; IDH1 mut inh: 10; T cruzi growth-2: 101*; T cruzi growth-3: 94; 3T3 cytotox: 20; 3T3 cytotox 2: inconclusive

What do the screens show for `COc1ccc(NC(=O)Nc2ccc3c(c2)C(=O)N([C@@H](C)CO)C[C@@H](C)[C@@H](CN(C)C(=O)Nc2cccc4ccccc24)OCCCC[C@@H](C)O3)cc1`?
Pf Dd2 inh: -70; GASC1 inh: -5; T cruzi growth-1: inconclusive; T cruzi growth-2: 103*; T cruzi growth-3: 74; 3T3 cytotox: 6; 3T3 cytotox 2: -9

Results for CC(C)CC#Cc1cnc2c(c1)C(=O)N([C@@H](C)CO)C[C@@H](C)[C@H](CN(C)Cc1ccc(F)cc1)O2 ?
Pf Dd2 inh: -51; GASC1 inh: 5; T cruzi growth-1: inconclusive; IDH1 mut inh: 0; T cruzi growth-2: 104*; T cruzi growth-3: 32; 3T3 cytotox: 25; 3T3 cytotox 2: 105*

How did CCC(C)(C)C(=O)N1CCC(C(=O)OC)CC1 do in these assays?
IDH1 mut inh: 0

What do the screens show for `C[C@H]1CN([C@@H](C)CO)C(=O)Cc2cc(NS(=O)(=O)c3ccc(F)cc3)ccc2O[C@H]1CN(C)CC1CCCCC1`?
Pf Dd2 inh: -30; GASC1 inh: -2; T cruzi growth-1: 67; IDH1 mut inh: 0

What do the screens show for `C[C@@H]1CN([C@H](C)CO)S(=O)(=O)c2ccc(C#CCN(C)C)cc2O[C@@H]1CN(C)C(=O)CC1CC1`?
Pf Dd2 inh: 31; GASC1 inh: 9; T cruzi growth-1: 85; IDH1 mut inh: -1

What do the screens show for `CCC(=O)N1CCCCN2[C@H](CO)[C@H](c3ccc(C#Cc4ccccc4)cc3)[C@H]2C1`?
Pf Dd2 inh: -27; GASC1 inh: -1; T cruzi growth-1: 108*; T cruzi growth-2: 86; T cruzi growth-3: 44; 3T3 cytotox: 40*; 3T3 cytotox 2: 106*

What do the screens show for `CCc1cc(C(=O)OC)c(NC(=S)Nc2cn(CC)nc2C(N)=O)s1`?
IDH1 mut inh: 0

What do the screens show for `C[C@@H]1CN([C@H](C)CO)C(=O)c2cc(C#Cc3ccccc3F)cnc2O[C@H]1CN(C)S(=O)(=O)c1ccccc1`?
Pf Dd2 inh: -38; GASC1 inh: -1; T cruzi growth-1: 126*; IDH1 mut inh: 0; T cruzi growth-2: 109*; T cruzi growth-3: 87; 3T3 cytotox: inconclusive; 3T3 cytotox 2: 35*

What do the screens show for `C[C@@H]1CN([C@@H](C)CO)C(=O)c2c(c3ccccc3n2C)-c2ccccc2CO[C@H]1CN(C)C(=O)Nc1ccnc(N2CCOCC2)c1`?
Pf Dd2 inh: -63; GASC1 inh: 2

Source: PubChem BioAssay (Broad Institute)
